This is an account of results in PubChem BioAssay.

Active and inactive are the calls of the source.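 How the source made its calls, unless noted: active means fluorescence slope after compound addition differing from the mean of all tested samples at 99.7% confidence, mostly higher but some lower; inactive means the rest.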

Experiment [1] can be described thus: inhibitors of TNFa-induced NFkB p65 translocation, primary screen, imaging, HUVEC, MLSMR starter and 10KST1 sets (AID 438;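 active means inhibition above 20% together with a positive visual image hit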;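 further: compound added about 3h40 before a 20 min TNFalpha stimulation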;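 on inhibition: signal is the nuclear over cytoplasmic p65 intensity ratio per well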). To be noted: HUVEC TNFa-induced p65 nuclear translocation; cell count: measured here: nuclei count (cytotoxicity indicator), at 2.08 µM; inhibition: at 2 µM, stronger effect = higher value, 0% TNFa-plus-vehicle, 100% no-TNFa wells.
Experiment [2] can be described thus: inhibitors of mutant huntingtin aggregation, primary screen, imaging, exon1htt(103Q)mCFP cells, high-content imaging (AID 483;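 active means visual image review flags a hit and inhibition of aggregation exceeds 20%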;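 further: compound exposure lasted 3 days before fixation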;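 on nuclei count: percent of the per-plate median nuclei count of sample wells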). To be noted: exon1htt(103Q)mCFP cell line, aggregate imaging, at 2 µM; inhibition of aggregation: stronger effect = higher value; nuclei count: measured here: cell count, toxicity.
The nature of experiment [3]: inhibitors of E-selectin induction by TNFa, primary screen, imaging, HUVEC, immunofluorescence, MLSMR starter and 10KST1 sets (AID 487;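 active means visually confirmed hit in the image check and inhibition above 20%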;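 on inhibition: signal is fraction of cell area covered by stained E-selectin grains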;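 on nuclei count: 100% = median nuclei count of all wells on the same plate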). The conditions noted are these: HUVEC TNFalpha-induced E-selectin immunofluorescence imaging, at 2 µM; inhibition: stronger effect = higher value; nuclei count: measured here: cell number, toxicity.
The target in experiment [4] is Voltage-gated potassium channel subunit beta-2 (Rattus norvegicus) (UniProt P62483). Nature of the experiment: KvBeta enzyme negative modulators, primary screen, biochemical, NADPH fluorescence (AID 622;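 active means fluorescence slope higher than the sample average by over 3 SD, cut at about -0.22 in these data, passing the limit was not always enough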;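 further: slope of raw intensity against log time taken from 70 to 1610 s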). To be noted: recombinant KvBeta, 4-cyanobenzaldehyde reduction, at 10 µM, stronger effect = higher value.
Sequence of Voltage-gated potassium channel subunit beta-2 (Rattus norvegicus) (P62483 whole entry, looked up): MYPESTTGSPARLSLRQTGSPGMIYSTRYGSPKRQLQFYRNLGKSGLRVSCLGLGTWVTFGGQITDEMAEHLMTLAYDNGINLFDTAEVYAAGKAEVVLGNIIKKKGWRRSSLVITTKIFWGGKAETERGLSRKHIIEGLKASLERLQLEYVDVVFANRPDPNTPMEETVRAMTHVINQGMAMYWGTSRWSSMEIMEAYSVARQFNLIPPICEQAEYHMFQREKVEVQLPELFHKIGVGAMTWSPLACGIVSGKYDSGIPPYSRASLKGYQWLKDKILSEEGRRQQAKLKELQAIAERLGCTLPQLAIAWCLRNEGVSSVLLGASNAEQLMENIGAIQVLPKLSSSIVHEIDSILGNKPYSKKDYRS
The target is the same in experiment [5]. Nature of the experiment: KvBeta positive modulators, primary screen, biochemical, NADPH fluorescence (AID 623;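 active means NADPH fluorescence slope more negative than the mean of all samples by about 3 SD, 99.7% confidence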;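 further: fluorescence intensity change per second fitted from 20 to 320 s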). To be noted: Recombinant KvBeta, NADPH fluorescence decrease slope, 10 min; at 10 µM; stronger effect = lower value.
Experiment [6] addresses Muscarinic acetylcholine receptor M4 (Homo sapiens) (UniProt P08173). The experiment is described as follows: compounds altering M4/GIRK thallium flux, either direction, primary screen, M4 allosteric agonist project, cell-based, HEK293 M4/GIRK, BTC-AM (AID 625).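 Further: thallium influx through GIRK channels coupled to M4 in HEK293 cells with BTC-AM dye.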 The conditions noted are these: at 10 µM, actives lie on both sides. In a few lines: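 Material: M4/GIRK1/GIRK2 stable HEK293 cell line. Medium: pH 7.3 thallium assay buffer. Dosing: single compound concentration, 10 µM final. Schedule: 1 h dye loading, 2 min kinetic read. Measured by: kinetic fluorescence with BTC-AM dye. Read-out: post-addition slope, 15–24 s, of baseline-normalized fluorescence. Benchmarks: carbachol and DMSO controls.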

Experiment [7] in a line: inhibitors of Sendai virus-induced IRF3 signaling, primary screen, TLR/RLR signaling modifier project, cell-based, Sendai virus stimulus, luciferase, 10K MLSCN set (AID 602276;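 active means inhibition at or above 50% at 10 µM; inactive means inhibition below 50%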;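 further: firefly luciferase from ISG56 promoter only with Renilla not read in this screen; 0% = Sendai virus plus DMSO and 100% = medium plus DMSO without virus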). To be noted: HEK293 RL24 IRF3 luciferase reporter, at 10 µM, stronger effect = higher value. In general terms: A reporter such as luciferase makes a cellular process visible.
The nature of experiment [8]: inhibitors of poly I:C-induced TLR3 signaling, primary screen, cell-based, poly I:C stimulus, luciferase, 10K MLSCN set (AID 602277;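 active means inhibition of the reporter signal at or above 50%; inactive means inhibition below 50%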). To be noted: HEK293-TLR3 RL24 IRF3 luciferase reporter, at 10 µM, stronger effect = higher value.

Sequence of Muscarinic acetylcholine receptor M4 (Homo sapiens) (P08173 whole entry, looked up): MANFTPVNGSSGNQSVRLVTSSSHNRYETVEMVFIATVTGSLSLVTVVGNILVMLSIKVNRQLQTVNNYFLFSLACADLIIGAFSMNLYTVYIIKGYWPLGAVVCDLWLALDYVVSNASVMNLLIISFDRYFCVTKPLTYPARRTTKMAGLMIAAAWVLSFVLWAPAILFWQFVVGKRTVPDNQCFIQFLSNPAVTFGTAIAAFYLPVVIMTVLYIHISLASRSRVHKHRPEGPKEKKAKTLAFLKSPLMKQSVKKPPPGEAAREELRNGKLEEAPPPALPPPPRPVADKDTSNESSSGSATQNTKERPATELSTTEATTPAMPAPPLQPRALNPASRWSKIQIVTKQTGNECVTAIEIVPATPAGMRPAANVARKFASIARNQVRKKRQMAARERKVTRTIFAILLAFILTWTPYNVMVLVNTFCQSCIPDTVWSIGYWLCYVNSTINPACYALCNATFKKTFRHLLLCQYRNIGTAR

A word on the inhibition: it is the drop in the measured response relative to a control, in per cent. On to `Oc1cccc2ccc(Nc3ccccn3)nc12`, for which, in experiment [1], the cell count came to 583. For the same molecule, the inhibition in experiment [1] was -9.7% (inactive); in experiment [3] it was 11.4% (inactive); in experiment [7], 11% (inactive); in experiment [8], 97.5% (active). In addition, the inhibition of aggregation in experiment [2] is -24.8% (inactive). The nuclei count in experiment [2] was 82.5%; in experiment [3] it was 99.8%. For the same molecule, the fluorescence slope is -0.563 (inactive) in experiment [4] and 0.0033 (inactive) in experiment [6]. Further, the NADPH fluorescence slope in experiment [5] was -3.9e-05 (inactive).

Consider `Cc1cc(NC(=O)NC(=O)c2cccc(OC(F)(F)C(F)F)c2)n[nH]1`, for which the cell count in experiment [1] worked out at 520. In addition, the inhibition was -14% (inactive) in experiment [1], -45% (inactive) in experiment [3], -14.7% (inactive) in experiment [7] and -48.5% (inactive) in experiment [8]. In experiment [2], the inhibition of aggregation is -5.5% (inactive). For the same molecule, the nuclei count in experiment [2] was determined as 76.8%; in experiment [3], 102%. Also, the values for the fluorescence slope in experiment [4] and in experiment [6] were -0.539 (inactive) and 0.00729 (inactive), respectively. In addition, the NADPH fluorescence slope in experiment [5] is 0.000153 (inactive).

`O=C(CSC1=NC(=O)C(Cc2ccccc2)C(=O)N1)NC1CCCCC1` (centres undefined): the cell count in experiment [1] turned out to be 605. Moreover, the inhibition in experiment [1] was -9.8% (inactive); in experiment [3] it was -11.4% (inactive); in experiment [7], -10.2% (inactive); in experiment [8], -11.1% (inactive). Moreover, in experiment [2], the inhibition of aggregation is -13.9% (inactive). For the same molecule, the nuclei count worked out at 104% in experiment [2] and 108% in experiment [3]. Also, the fluorescence slope in experiment [4] was -0.558 (inactive); in experiment [6] it was 0.0034 (inactive). In addition, the NADPH fluorescence slope in experiment [5] was -6.8e-05 (inactive).

As for `COc1ccc(-n2ncc3c(NCc4ccccn4)ncnc32)cc1`, the cell count in experiment [1] was 463. The inhibition in experiment [1] was -1.9% (inactive); in experiment [3] it was 14.4% (inactive); in experiment [7], -12.7% (inactive); in experiment [8] it was -61.6% (inactive). Moreover, in experiment [2], the inhibition of aggregation was 7.6% (inactive). In addition, the values for the nuclei count in experiment [2] and in experiment [3] were 94% and 102%, respectively. The fluorescence slope in experiment [4] was -0.541 (inactive); in experiment [6] it was 0.0051 (inactive). In experiment [5], the NADPH fluorescence slope is -4e-05 (inactive).

Turning to `Cc1nc(SCC#N)c2c(C)c(C)sc2n1`, the cell count in experiment [1] amounted to 818. Moreover, the inhibition in experiment [1] is -4.3% (inactive); in experiment [3], -84.3% (inactive); in experiment [7] it was 10.7% (inactive); in experiment [8] it was -9.75% (inactive). Moreover, the inhibition of aggregation in experiment [2] was -3.4% (inactive). Also, the nuclei count was found to be 101% in experiment [2] and 118% in experiment [3]. The fluorescence slope is -0.551 (inactive) in experiment [4] and 0.00593 (inactive) in experiment [6]. Moreover, the NADPH fluorescence slope in experiment [5] is -2.7e-05 (inactive).

For `O=C(COc1ncnc2ccccc12)NCc1ccc2c(c1)OCO2`, in experiment [1], the cell count is 345. Further, the inhibition in experiment [1] is -1.6% (inactive); in experiment [3], -38.6% (inactive); in experiment [7] it was 15.1% (inactive); in experiment [8], 16.2% (inactive). Further, the inhibition of aggregation in experiment [2] was -8.2% (inactive). For the same molecule, the results for the nuclei count in experiment [2] and in experiment [3] were 101% and 105%, respectively. The figures for the fluorescence slope in experiment [4] and in experiment [6] were -0.584 (inactive) and 0.00352 (inactive), respectively. Besides, the NADPH fluorescence slope in experiment [5] was -5e-06 (inactive).

On to `CC(=O)c1cc(-c2ccccc2)n(CC(=O)N2CCN(C3CCCC3)CC2)c1C`, for which the cell count in experiment [1] worked out at 407. The inhibition was 8.8% (inactive) in experiment [1], 25.1% (inactive) in experiment [3], 13.3% (inactive) in experiment [7] and 23.8% (inactive) in experiment [8]. Moreover, the inhibition of aggregation in experiment [2] was 23.8% (inactive). Besides, the nuclei count was determined as 81% in experiment [2] and 103% in experiment [3]. Moreover, the fluorescence slope in experiment [4] was -0.571 (inactive); in experiment [6], 0.00681 (inactive). In addition, the NADPH fluorescence slope in experiment [5] is -7.1e-05 (inactive).

As for `O=C(Cn1c(=O)[nH]n(-c2ccccc2)c1=O)N1CCCc2ccccc21`, in experiment [1], the cell count came to 328. The inhibition in experiment [1] was 0% (inactive); in experiment [3], -87.1% (inactive); in experiment [7], 14.4% (inactive); in experiment [8], 25.6% (inactive). Also, the inhibition of aggregation in experiment [2] is -15.3% (inactive). Also, the nuclei count was 117% in experiment [2] and 118% in experiment [3]. The fluorescence slope in experiment [4] was -0.387 (inactive); in experiment [6], 0.00957 (inactive). Also, in experiment [5], the NADPH fluorescence slope is -5.1e-05 (inactive).

As to `Cc1nc2cccc(C(=O)NC3CCCCC3)c2o1`, the cell count in experiment [1] stood at 369. Moreover, the inhibition is 6.8% (inactive) in experiment [1], -67.3% (inactive) in experiment [3], 10.4% (inactive) in experiment [7] and 13.1% (inactive) in experiment [8]. Also, the inhibition of aggregation in experiment [2] is -19.6% (inactive). Also, the nuclei count in experiment [2] came out at 53.7%; in experiment [3], 102%. Further, the values for the fluorescence slope in experiment [4] and in experiment [6] were -0.416 (inactive) and 0.00546 (inactive), respectively. The NADPH fluorescence slope in experiment [5] is -1.2e-05 (inactive).

In the case of `Cc1ccc(-c2cc(C(F)(F)F)n3ncc(C(=O)O)c3n2)cc1`, the cell count in experiment [1] is 412. Moreover, the inhibition is 3.1% (inactive) in experiment [1], -26.7% (inactive) in experiment [3], 19.6% (inactive) in experiment [7] and 21.8% (inactive) in experiment [8]. Further, the inhibition of aggregation in experiment [2] is -8.3% (inactive). Besides, the nuclei count in experiment [2] was 109%; in experiment [3], 110%. In addition, the fluorescence slope is -0.524 (inactive) in experiment [4] and 0.00395 (inactive) in experiment [6]. Moreover, the NADPH fluorescence slope in experiment [5] was -3.4e-05 (inactive).

As for `COc1ccccc1-c1coc2c(CN3CCN(CCO)CC3)c(O)ccc2c1=O`, the cell count in experiment [1] came to 615. Moreover, the inhibition in experiment [1] is -0.2% (inactive); in experiment [3] it was -16% (inactive); in experiment [7], 12.9% (inactive); in experiment [8], 5.54% (inactive). In experiment [2], the inhibition of aggregation is -9.4% (inactive). Moreover, the nuclei count in experiment [2] was found to be 102%; in experiment [3], 105%. In addition, the values for the fluorescence slope in experiment [4] and in experiment [6] were -0.027 (active) and 0.0043 (inactive), respectively. Besides, the NADPH fluorescence slope in experiment [5] was 5.8e-06 (inactive).

For the molecule `CCOC(=O)CSc1nc2cc(C(=O)NCc3ccco3)ccc2c(=O)n1-c1ccc(F)cc1`, the cell count in experiment [1] worked out at 329. In addition, the inhibition in experiment [1] was 7.7% (inactive); in experiment [3], 7.7% (inactive); in experiment [7], -7.4% (inactive); in experiment [8], -0.0676% (inactive). Also, the inhibition of aggregation in experiment [2] is -7.1% (inactive). Also, the values for the nuclei count in experiment [2] and in experiment [3] were 104% and 92.9%, respectively. In addition, the fluorescence slope in experiment [4] was -0.481 (inactive); in experiment [6] it was 0.00969 (inactive). The NADPH fluorescence slope in experiment [5] is 0.000117 (inactive).

Regarding `O=C(Cc1ccc(Br)cc1)N1CCCCCC1`, the cell count in experiment [1] turned out to be 358. Also, the inhibition was -0.2% (inactive) in experiment [1], -68.6% (inactive) in experiment [3], -33.9% (inactive) in experiment [7] and -69.5% (inactive) in experiment [8]. Moreover, the inhibition of aggregation in experiment [2] is 1.7% (inactive). The nuclei count is 99.5% in experiment [2] and 99.7% in experiment [3]. The fluorescence slope in experiment [4] is -0.657 (inactive); in experiment [6] it was 0.00369 (inactive). Moreover, in experiment [5], the NADPH fluorescence slope was 1.8e-05 (inactive).

For the molecule `COCCn1c(-c2ccc(OC)c(OC)c2)nc2ccccc21`, the cell count in experiment [1] was 247. In addition, the inhibition in experiment [1] is -1.1% (inactive); in experiment [3] it was 16.7% (inactive); in experiment [7], -2.29% (inactive); in experiment [8], 11% (inactive). The inhibition of aggregation in experiment [2] is 28.5% (inactive). Besides, the values for the nuclei count in experiment [2] and in experiment [3] were 85.8% and 77.6%, respectively. The results for the fluorescence slope in experiment [4] and in experiment [6] were -0.536 (inactive) and 0.00485 (inactive), respectively. In addition, in experiment [5], the NADPH fluorescence slope was -3.2e-05 (inactive).
